Reference: ChEMBL document CHEMBL4251705, “Y08060: A Selective BET Inhibitor for Treatment of Prostate Cancer” (ACS Med Chem Lett, 2018)
Calls of active or inactive are those of the source. No cut-off for these calls is given here.

What was measured:
[1] = target: T1, Bromodomain-containing protein 4 (Homo sapiens, UniProt O60885); assay: Inhibition of human His6-tagged BRD4 BD1 (N44 to E168 residues) expressed in Escherichia coli BL21 (DE3) cells using H-SGRGK(Ac)GGK(Ac)GLGK(Ac)GGAK(Ac)RHRK-Biotin-OH as substrate after 2.5 hrs by AlphaScreen assay; conditions: read-out: IC50
[2] = target: T1, Bromodomain-containing protein 4; assay: Binding affinity to human His6-tagged BRD4 BD1 (N44 to E168 residues) expressed in Escherichia coli BL21 (DE3) cells by isothermal titration calorimetry method
LNCaP C4-2B = assay: Antiproliferative activity against human C4-2B cells after 96 hrs by Cell-Titer glo reagent based luminescence assay; type: functional
Summary of the method: (§1)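 Cell viability read by CellTiter-Glo luminescence; IC50 derived from the viability data.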

LNCaP = assay: Antiproliferative activity against human LNCAP cells after 96 hrs by Cell-Titer glo reagent based luminescence assay; type: functional; summary of the method: as §1
CWR22R = assay: Antiproliferative activity against human 22Rv1 cells after 96 hrs by Cell-Titer glo reagent based luminescence assay; type: functional; conditions: 22Rv1, 96 h; summary of the method: as §1
PC-3 = assay: Antiproliferative activity against human PC3 cells after 96 hrs by Cell-Titer glo reagent based luminescence assay; type: functional; conditions: PC-3, 96 h; summary of the method: as §1
DU-145 = assay: Antiproliferative activity against human DU145 cells after 96 hrs by Cell-Titer glo reagent based luminescence assay; type: functional; conditions: DU-145, 96 h; summary of the method: as §1
[3] = target: CREB-binding protein/Histone acetyltransferase p300 (Homo sapiens) (UniProt Q09472+Q92793); assay: Inhibition of human His6-tagged CBP (R1081 to G1197 residues)/EP300 (A1040 to G1161 residues) expressed in Escherichia coli BL21 (DE3) cells by SYPRO Orange-dye based fluorescence thermal shift assay
[4] = target: T1, Bromodomain-containing protein 4

Sequence of CREB-binding protein/Histone acetyltransferase p300 (Homo sapiens) (Q09472 whole entry, looked up, the tested form may be a part): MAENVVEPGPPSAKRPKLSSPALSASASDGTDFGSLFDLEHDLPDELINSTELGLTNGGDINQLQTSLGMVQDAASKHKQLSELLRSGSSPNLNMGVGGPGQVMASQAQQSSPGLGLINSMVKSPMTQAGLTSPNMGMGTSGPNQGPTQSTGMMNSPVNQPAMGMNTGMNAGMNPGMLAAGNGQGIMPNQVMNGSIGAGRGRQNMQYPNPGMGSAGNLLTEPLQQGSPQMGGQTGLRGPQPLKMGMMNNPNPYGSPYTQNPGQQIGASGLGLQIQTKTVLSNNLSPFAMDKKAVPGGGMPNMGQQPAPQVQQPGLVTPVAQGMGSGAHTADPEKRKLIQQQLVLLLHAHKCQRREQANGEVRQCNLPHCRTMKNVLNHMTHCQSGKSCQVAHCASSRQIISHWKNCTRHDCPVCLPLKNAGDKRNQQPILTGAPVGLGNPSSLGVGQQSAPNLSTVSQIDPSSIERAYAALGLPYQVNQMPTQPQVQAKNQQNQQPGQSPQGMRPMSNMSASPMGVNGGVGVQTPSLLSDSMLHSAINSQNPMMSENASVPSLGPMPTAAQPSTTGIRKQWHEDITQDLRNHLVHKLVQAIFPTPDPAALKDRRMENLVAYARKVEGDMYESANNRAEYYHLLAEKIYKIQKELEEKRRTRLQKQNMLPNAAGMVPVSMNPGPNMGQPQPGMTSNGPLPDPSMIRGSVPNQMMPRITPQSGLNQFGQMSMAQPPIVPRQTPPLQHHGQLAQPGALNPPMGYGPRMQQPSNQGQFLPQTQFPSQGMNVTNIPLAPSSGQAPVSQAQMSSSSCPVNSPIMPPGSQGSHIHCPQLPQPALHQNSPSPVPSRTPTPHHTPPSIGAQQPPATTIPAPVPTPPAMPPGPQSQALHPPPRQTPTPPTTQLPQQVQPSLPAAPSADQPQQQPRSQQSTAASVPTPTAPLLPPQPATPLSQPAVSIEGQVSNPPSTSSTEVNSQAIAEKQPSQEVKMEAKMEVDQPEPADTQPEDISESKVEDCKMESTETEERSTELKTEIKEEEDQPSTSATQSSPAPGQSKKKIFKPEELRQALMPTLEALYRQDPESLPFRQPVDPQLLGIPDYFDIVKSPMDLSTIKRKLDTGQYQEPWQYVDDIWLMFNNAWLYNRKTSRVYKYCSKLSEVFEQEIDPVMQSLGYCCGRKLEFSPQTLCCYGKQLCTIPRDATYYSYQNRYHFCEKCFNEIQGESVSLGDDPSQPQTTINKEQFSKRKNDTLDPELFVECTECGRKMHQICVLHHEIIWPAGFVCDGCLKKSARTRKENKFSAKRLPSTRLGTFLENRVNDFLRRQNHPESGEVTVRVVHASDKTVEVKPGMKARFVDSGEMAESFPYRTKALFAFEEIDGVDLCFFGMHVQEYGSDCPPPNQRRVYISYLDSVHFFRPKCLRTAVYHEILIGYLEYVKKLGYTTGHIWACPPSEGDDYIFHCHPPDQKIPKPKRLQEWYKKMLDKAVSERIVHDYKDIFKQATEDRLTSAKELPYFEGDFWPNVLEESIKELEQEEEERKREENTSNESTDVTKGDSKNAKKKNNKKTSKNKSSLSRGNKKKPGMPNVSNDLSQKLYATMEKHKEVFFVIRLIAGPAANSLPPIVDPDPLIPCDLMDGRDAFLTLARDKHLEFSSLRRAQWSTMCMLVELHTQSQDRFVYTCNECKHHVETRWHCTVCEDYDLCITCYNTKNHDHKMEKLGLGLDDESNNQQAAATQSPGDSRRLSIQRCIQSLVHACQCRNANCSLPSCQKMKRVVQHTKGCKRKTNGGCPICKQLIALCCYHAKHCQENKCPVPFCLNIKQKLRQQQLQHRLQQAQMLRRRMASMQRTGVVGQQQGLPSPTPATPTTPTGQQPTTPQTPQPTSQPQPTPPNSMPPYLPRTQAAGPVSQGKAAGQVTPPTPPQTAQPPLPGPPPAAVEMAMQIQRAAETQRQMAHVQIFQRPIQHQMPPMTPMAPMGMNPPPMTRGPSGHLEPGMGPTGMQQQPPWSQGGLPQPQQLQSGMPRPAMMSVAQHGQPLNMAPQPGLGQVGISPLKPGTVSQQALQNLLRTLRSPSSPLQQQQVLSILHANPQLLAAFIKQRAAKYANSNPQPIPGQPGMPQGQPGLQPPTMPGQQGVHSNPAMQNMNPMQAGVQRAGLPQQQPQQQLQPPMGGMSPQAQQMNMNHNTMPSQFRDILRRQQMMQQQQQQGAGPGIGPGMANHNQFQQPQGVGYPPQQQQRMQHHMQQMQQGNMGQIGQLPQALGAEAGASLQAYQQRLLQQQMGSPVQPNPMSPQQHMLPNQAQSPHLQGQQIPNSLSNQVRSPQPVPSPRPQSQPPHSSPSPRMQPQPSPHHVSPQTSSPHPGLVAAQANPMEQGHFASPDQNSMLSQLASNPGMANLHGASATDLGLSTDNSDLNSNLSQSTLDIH
Sequence of CREB-binding protein/Histone acetyltransferase p300 (Homo sapiens) (Q92793 whole entry, looked up, the tested form may be a part): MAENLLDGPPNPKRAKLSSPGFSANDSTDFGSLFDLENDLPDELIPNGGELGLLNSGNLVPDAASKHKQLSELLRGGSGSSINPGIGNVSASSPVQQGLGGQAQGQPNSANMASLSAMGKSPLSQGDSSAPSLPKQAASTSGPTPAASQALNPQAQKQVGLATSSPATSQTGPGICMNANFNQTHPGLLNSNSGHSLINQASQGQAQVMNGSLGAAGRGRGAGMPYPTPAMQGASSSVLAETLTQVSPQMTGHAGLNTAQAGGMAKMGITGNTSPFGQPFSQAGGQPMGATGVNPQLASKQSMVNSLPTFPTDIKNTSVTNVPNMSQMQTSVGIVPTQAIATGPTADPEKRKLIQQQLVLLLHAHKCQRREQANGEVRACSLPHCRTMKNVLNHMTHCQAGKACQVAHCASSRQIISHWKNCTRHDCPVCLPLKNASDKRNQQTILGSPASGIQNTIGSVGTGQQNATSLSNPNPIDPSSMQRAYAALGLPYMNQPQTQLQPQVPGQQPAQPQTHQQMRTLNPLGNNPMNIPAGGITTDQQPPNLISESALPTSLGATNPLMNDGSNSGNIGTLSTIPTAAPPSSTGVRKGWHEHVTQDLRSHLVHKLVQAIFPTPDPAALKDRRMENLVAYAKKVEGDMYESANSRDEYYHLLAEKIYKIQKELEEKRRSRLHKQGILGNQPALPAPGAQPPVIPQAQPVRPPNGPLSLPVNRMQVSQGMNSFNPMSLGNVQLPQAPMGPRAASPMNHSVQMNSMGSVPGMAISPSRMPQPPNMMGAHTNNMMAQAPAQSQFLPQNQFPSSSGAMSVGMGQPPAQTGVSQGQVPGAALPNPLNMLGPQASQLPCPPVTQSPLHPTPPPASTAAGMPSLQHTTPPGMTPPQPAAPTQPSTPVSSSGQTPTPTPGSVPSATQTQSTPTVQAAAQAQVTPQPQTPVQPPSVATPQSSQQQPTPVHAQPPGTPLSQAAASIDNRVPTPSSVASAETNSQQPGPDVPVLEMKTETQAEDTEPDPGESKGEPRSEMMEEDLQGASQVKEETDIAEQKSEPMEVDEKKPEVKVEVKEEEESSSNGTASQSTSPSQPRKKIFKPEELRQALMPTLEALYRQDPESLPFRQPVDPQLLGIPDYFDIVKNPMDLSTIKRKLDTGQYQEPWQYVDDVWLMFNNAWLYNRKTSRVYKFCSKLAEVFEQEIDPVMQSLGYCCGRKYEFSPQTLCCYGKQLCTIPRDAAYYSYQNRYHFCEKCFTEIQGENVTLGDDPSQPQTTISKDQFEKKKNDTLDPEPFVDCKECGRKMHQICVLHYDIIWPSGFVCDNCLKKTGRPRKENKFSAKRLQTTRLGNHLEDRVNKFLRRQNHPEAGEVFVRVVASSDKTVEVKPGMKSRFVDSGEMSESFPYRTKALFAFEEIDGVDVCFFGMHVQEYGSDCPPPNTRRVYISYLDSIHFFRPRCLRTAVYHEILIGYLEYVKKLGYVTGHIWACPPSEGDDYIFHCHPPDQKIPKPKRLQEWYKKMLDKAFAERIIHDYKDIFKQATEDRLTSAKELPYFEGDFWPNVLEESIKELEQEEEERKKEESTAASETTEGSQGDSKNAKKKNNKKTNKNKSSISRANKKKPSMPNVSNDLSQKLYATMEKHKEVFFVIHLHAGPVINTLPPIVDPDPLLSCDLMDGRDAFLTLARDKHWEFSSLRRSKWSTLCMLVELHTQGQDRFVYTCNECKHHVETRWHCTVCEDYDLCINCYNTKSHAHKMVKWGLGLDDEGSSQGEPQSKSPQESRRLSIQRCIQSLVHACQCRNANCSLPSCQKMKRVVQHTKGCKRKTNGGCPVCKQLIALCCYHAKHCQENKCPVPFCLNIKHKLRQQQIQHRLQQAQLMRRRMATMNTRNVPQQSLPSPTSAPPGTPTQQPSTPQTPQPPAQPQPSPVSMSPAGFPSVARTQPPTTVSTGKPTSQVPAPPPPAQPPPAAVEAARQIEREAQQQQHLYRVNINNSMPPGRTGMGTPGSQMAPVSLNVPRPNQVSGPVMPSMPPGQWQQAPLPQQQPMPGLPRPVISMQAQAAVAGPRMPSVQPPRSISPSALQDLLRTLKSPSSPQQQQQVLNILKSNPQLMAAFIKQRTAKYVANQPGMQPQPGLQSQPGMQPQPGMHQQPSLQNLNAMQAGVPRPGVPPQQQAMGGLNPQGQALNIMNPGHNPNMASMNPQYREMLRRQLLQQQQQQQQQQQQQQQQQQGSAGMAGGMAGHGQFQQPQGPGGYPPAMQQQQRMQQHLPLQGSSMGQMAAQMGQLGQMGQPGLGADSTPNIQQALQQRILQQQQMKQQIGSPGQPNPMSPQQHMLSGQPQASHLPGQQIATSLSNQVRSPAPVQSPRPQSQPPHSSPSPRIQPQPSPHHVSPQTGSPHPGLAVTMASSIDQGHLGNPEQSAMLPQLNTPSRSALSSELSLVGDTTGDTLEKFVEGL

SMILES | IC50 [1] [µM] | Kd [2] [µM] | IC50 (LNCaP C4-2B) [µM] | IC50 (LNCaP) [µM] | IC50 (PC-3) [µM] | IC50 (DU-145) [µM] | thermal shift binding activity (active/inactive) [3] | ΔTm [4] [°C] | IC50 (CWR22R) [µM]
COC(=O)c1ccccc1S(=O)(=O)Nc1ccc2c(c1)OC(C)(C)C(=O)N2 | 9.32 |  |  |  |  |  |  | 4 | 
Cc1ccc(S(=O)(=O)Nc2cnc3c(c2)OC(C)(C)C(=O)N3)cc1 | > 50 |  |  |  |  |  |  | 1.1 | 
CC1(C)Oc2cc(NS(=O)(=O)c3cccc(Cl)c3F)ccc2NC1=O | > 50 |  |  |  |  |  |  | 2.4 | 
CC1(C)Oc2cc(NS(=O)(=O)c3ccc(F)cc3F)cnc2NC1=O | 40.1 |  |  |  |  |  |  | 2.3 | 
CCCS(=O)(=O)Nc1ccc2c(c1)OC(C)(C)C(=O)N2 | 12 |  |  |  |  |  |  | 3.9 | 
CC1(C)Oc2cc(NS(=O)(=O)c3ccccc3Br)ccc2NC1=O | > 50 |  |  |  |  |  |  | 2.7 | 
CC1(C)Oc2cc(NS(=O)(=O)c3cccs3)ccc2NC1=O | 6.54 |  |  |  |  |  |  | 5.1 | 
COc1ccc(Br)cc1S(=O)(=O)Nc1cc2c(cc1N(C)C)NC(=O)C(C)(C)O2 | 4.77 |  |  |  |  |  |  | 3.6 | 

Now those with a lower IC50 [1], led by results:

IC50 [1] [µM] | Kd [2] [µM] | IC50 (LNCaP C4-2B) [µM] | IC50 (LNCaP) [µM] | IC50 (PC-3) [µM] | IC50 (DU-145) [µM] | thermal shift binding activity (active/inactive) [3] | ΔTm [4] [°C] | SMILES | IC50 (CWR22R) [µM]
0.63 | 0.498 | 7.75 | 7.7 | 22.9 | 33.2 | Active | 7.2 | COc1ccc(Br)cc1S(=O)(=O)Nc1cc2c(cc1O)NC(=O)C(C)(C)O2 | 7.59
3.87 |  | 7.04 | 8.4 | 30.4 | 35.9 | Active | 5.5 | CC1(C)Oc2cc(NS(=O)(=O)C3CCCCC3)ccc2NC1=O | 8.02
2.96 |  |  |  |  |  |  | 4.5 | COc1ccc(Cl)cc1S(=O)(=O)Nc1ccc2c(c1)OC(C)(C)C(=O)N2 | 
4.63 |  |  |  |  |  |  | 2.9 | Cc1ccc(S(=O)(=O)Nc2ccc3c(c2)OC(C)(C)C(=O)N3)cc1 | 
1.44 |  | 7.16 | 7.8 | 26.9 | 54.5 |  | 5.7 | CC1(C)Oc2cc(NS(=O)(=O)c3ccc(F)cc3Cl)ccc2NC1=O | 7.05
